From ChEMBL document CHEMBL3627671, “Novel derivatives of nitro-substituted salicylic acids: Synthesis, antimicrobial activity and cytotoxicity” (Bioorg Med Chem, 2015)
Converted amounts (≈) assume the structure as drawn.

Tests used:
Format in all cases: functional
Aspergillus fumigatus [1] = assay: Antifungal activity against Aspergillus fumigatus 231 after 48 hrs by microdilution broth method; conditions: Aspergillus fumigatus, 231, 48 h
Outline: (§1)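 CLSI M27-A3 broth microdilution in RPMI 1640 with glutamine, buffered to pH 7.0 with MOPS; DMSO diluent. Yeast inoculum 5 × 10^3 ± 0.2 CFU/mL. Moulds grown on Sabouraud agar 3–10 days before spore harvest, final inoculum 0.5-5 × 10^4 CFU/mL, checked in a Bürker chamber. Incubated dark, humid, 35 °C, read at 24 and 48 h visually and at 540 nm. MIC taken as ≥80% (yeasts) or ≥50% (filamentous) growth reduction versus control.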

Lichtheimia corymbifera [2] = assay: Antifungal activity against Absidia corymbifera 272 after 48 hrs by microdilution broth method; conditions: Lichtheimia corymbifera, 272, 48 h; outline: as §1
Nakaseomyces glabratus [3] = assay: Antifungal activity against Candida glabrata 20/I after 24 hrs by microdilution broth method; outline: as §1
[4] = system: Mycobacterium tuberculosis; assay: Antimycobacterial activity against Mycobacterium tuberculosis H37Rv 331/88 after 14 days; conditions: H37Rv 331/88, 336 h
Mycobacterium kansasii [5] = assay: Antimycobacterial activity against Mycobacterium kansasii 235/80 after 21 days; conditions: 235/80, 504 h
Outline: (§2)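 Šula's semisynthetic medium micromethod at 37 °C, read after 7, 14 and 21 days. The 1.0 McFarland suspension was diluted 10^-4. MIC determined. 6509/96 is a clinical isolate.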

Aspergillus fumigatus [6] = assay: Antifungal activity against Aspergillus fumigatus 231 after 24 hrs by microdilution broth method; conditions: Aspergillus fumigatus, 231, 24 h; outline: as §1
Candida tropicalis [7] = assay: Antifungal activity against Candida tropicalis 156 after 24 hrs by microdilution broth method; conditions: Candida tropicalis, 156, 24 h; outline: as §1
Pichia kudriavzevii [8] = assay: Antifungal activity against Candida krusei E28 after 48 hrs by microdilution broth method; conditions: E28, 48 h; outline: as §1
Mycobacterium kansasii [9] = assay: Antimycobacterial activity against Mycobacterium kansasii 235/80 after 14 days; conditions: 235/80, 336 h; outline: as §2
Candida tropicalis [10] = assay: Antifungal activity against Candida tropicalis 156 after 48 hrs by microdilution broth method; conditions: Candida tropicalis, 156, 48 h; outline: as §1
Staphylococcus aureus [11] = assay: Antibacterial activity against Staphylococcus aureus CCM 4516/08 after 48 hrs by microdilution broth method; conditions: CCM 4516/08, 48 h
Klebsiella pneumoniae [12] = assay: Antibacterial activity against ESBL-positive Klebsiella pneumoniae J 14368/08 after 48 hrs by microdilution broth method; conditions: J 14368/08, 48 h
Outline: (§3)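 Mueller-Hinton broth microdilution (modified M07-A07), pH 7.4 (±0.2). Compounds dissolved in DMSO, tested at final 500 to 0.49 µmol/L. Inoculum in sterile water matched to 0.5 McFarland. Incubated in the dark, humid atmosphere, 35 °C, read at 24 and 48 h visually and at 540 nm. MIC taken as ≥95% growth reduction (IC95) versus control.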

Staphylococcus aureus [13] = assay: Antibacterial activity against methicillin-resistant Staphylococcus aureus H 5996/08 after 24 hrs by microdilution broth method; conditions: H 5996/08, 24 h
Candida albicans [14] = assay: Antifungal activity against Candida albicans ATCC 44859 after 24 hrs by microdilution broth method; conditions: ATCC 44859, 24 h; outline: as §1
Klebsiella pneumoniae [15] = assay: Antibacterial activity against Klebsiella pneumoniae D 11750/08 after 48 hrs by microdilution broth method; conditions: D 11750/08, 48 h; outline: as §3
Enterococcus sp. [16] = assay: Antibacterial activity against Enterococcus sp. J 14365/08 after 24 hrs by microdilution broth method; conditions: J 14365/08, 24 h; outline: as §3
[17] = system: Staphylococcus epidermidis; assay: Antibacterial activity against Staphylococcus epidermidis H 6966/08 after 48 hrs by microdilution broth method; conditions: H 6966/08, 48 h; outline: as §3
Pseudomonas aeruginosa [18] = assay: Antibacterial activity against Pseudomonas aeruginosa CCM 1961 after 24 hrs by microdilution broth method; conditions: CCM 1961, 24 h; outline: as §3
Mycobacterium kansasii [19] = assay: Antimycobacterial activity against Mycobacterium kansasii 6509/96 after 7 days; conditions: 6509/96, 168 h; outline: as §2
Trichosporon asahii [20] = assay: Antifungal activity against Trichosporon asahii 1188 after 48 hrs by microdilution broth method; conditions: Trichosporon asahii, 1188, 48 h; outline: as §1
Mycobacterium kansasii [21] = assay: Antimycobacterial activity against Mycobacterium kansasii 235/80 after 7 days; conditions: 235/80, 168 h; outline: as §2
Klebsiella pneumoniae [22] = assay: Antibacterial activity against ESBL-positive Klebsiella pneumoniae J 14368/08 after 24 hrs by microdilution broth method; conditions: J 14368/08, 24 h; outline: as §3
Staphylococcus aureus [23] = assay: Antibacterial activity against methicillin-resistant Staphylococcus aureus H 5996/08 after 48 hrs by microdilution broth method; conditions: H 5996/08, 48 h
Lichtheimia corymbifera [24] = assay: Antifungal activity against Absidia corymbifera 272 after 24 hrs by microdilution broth method; conditions: Lichtheimia corymbifera, 272, 24 h; outline: as §1
Staphylococcus aureus [25] = assay: Antibacterial activity against Staphylococcus aureus CCM 4516/08 after 24 hrs by microdilution broth method; conditions: CCM 4516/08, 24 h
[26] = system: Mycobacterium tuberculosis; assay: Antimycobacterial activity against Mycobacterium tuberculosis H37Rv 331/88 after 21 days; conditions: H37Rv 331/88, 504 h
Pseudomonas aeruginosa [27] = assay: Antibacterial activity against Pseudomonas aeruginosa CCM 1961 after 48 hrs by microdilution broth method; conditions: CCM 1961, 48 h; outline: as §3
[28] = system: Trichophyton mentagrophytes; assay: Antifungal activity against Trichophyton mentagrophytes 445 after 24 hrs by microdilution broth method; conditions: Trichophyton mentagrophytes, 445, 24 h
Klebsiella pneumoniae [29] = assay: Antibacterial activity against Klebsiella pneumoniae D 11750/08 after 24 hrs by microdilution broth method; conditions: D 11750/08, 24 h; outline: as §3
Mycobacterium kansasii [30] = assay: Antimycobacterial activity against Mycobacterium kansasii 6509/96 after 14 days; conditions: 6509/96, 336 h; outline: as §2
Enterococcus sp. [31] = assay: Antibacterial activity against Enterococcus sp. J 14365/08 after 48 hrs by microdilution broth method; conditions: J 14365/08, 48 h; outline: as §3
Trichosporon asahii [32] = assay: Antifungal activity against Trichosporon asahii 1188 after 24 hrs by microdilution broth method; conditions: Trichosporon asahii, 1188, 24 h; outline: as §1
Mycobacterium avium [33] = assay: Antimycobacterial activity against Mycobacterium avium 330/80 after 14 days; conditions: 330/80, 336 h
Mycobacterium avium [34] = assay: Antimycobacterial activity against Mycobacterium avium 330/80 after 21 days; conditions: 330/80, 504 h
Escherichia coli [35] = assay: Antibacterial activity against Escherichia coli CCM4517 after 24 hrs by microdilution broth method; conditions: CCM4517, 24 h; outline: as §3
Candida albicans [36] = assay: Antifungal activity against Candida albicans ATCC 44859 after 48 hrs by microdilution broth method; conditions: ATCC 44859, 48 h; outline: as §1
[37] = system: Trichophyton mentagrophytes; assay: Antifungal activity against Trichophyton mentagrophytes 445 after 48 hrs by microdilution broth method; conditions: Trichophyton mentagrophytes, 445, 48 h
[38] = system: Staphylococcus epidermidis; assay: Antibacterial activity against Staphylococcus epidermidis H 6966/08 after 24 hrs by microdilution broth method; conditions: H 6966/08, 24 h; outline: as §3
Escherichia coli [39] = assay: Antibacterial activity against Escherichia coli CCM4517 after 48 hrs by microdilution broth method; conditions: CCM4517, 48 h; outline: as §3
Pichia kudriavzevii [40] = assay: Antifungal activity against Candida krusei E28 after 24 hrs by microdilution broth method; conditions: E28, 24 h; outline: as §1
Nakaseomyces glabratus [41] = assay: Antifungal activity against Candida glabrata 20/I after 48 hrs by microdilution broth method; outline: as §1
Mycobacterium kansasii [42] = assay: Antimycobacterial activity against Mycobacterium kansasii 6509/96 after 21 days; conditions: 6509/96, 504 h; outline: as §2

O=C(Nc1cccc([N+](=O)[O-])c1)c1cc([N+](=O)[O-])ccc1O
MIC (Aspergillus fumigatus [1]): > 250 µM
MIC (Lichtheimia corymbifera [2]): > 250 µM
MIC (Nakaseomyces glabratus [3]): > 250 µM
MIC [4]: 62.5 µM (≈ 19 µg/mL)
MIC (Mycobacterium kansasii [5]): 125 µM (≈ 37.9 µg/mL)
MIC (Aspergillus fumigatus [6]): > 250 µM
MIC (Candida tropicalis [7]): > 250 µM
MIC (Pichia kudriavzevii [8]): > 250 µM
MIC (Mycobacterium kansasii [9]): 62.5 µM (≈ 19 µg/mL)
MIC (Candida tropicalis [10]): > 250 µM
MIC (Staphylococcus aureus [11]): 500 µM (≈ 152 µg/mL)
MIC (Klebsiella pneumoniae [12]): > 500 µM
MIC (Staphylococcus aureus [13]): 500 µM (≈ 152 µg/mL)
MIC (Candida albicans [14]): > 250 µM
MIC (Klebsiella pneumoniae [15]): > 500 µM
MIC (Enterococcus sp. [16]): > 500 µM
MIC [17]: 500 µM (≈ 152 µg/mL)
MIC (Pseudomonas aeruginosa [18]): > 500 µM
MIC (Mycobacterium kansasii [19]): 62.5 µM (≈ 19 µg/mL)
MIC (Trichosporon asahii [20]): > 250 µM
MIC (Mycobacterium kansasii [21]): 16 µM (≈ 4.85 µg/mL)
MIC (Klebsiella pneumoniae [22]): > 500 µM
MIC (Staphylococcus aureus [23]): 500 µM (≈ 152 µg/mL)
MIC (Lichtheimia corymbifera [24]): > 250 µM
MIC (Staphylococcus aureus [25]): 500 µM (≈ 152 µg/mL)
MIC [26]: 62.5 µM (≈ 19 µg/mL)
MIC (Pseudomonas aeruginosa [27]): > 500 µM
MIC [28]: > 250 µM
MIC (Klebsiella pneumoniae [29]): > 500 µM
MIC (Mycobacterium kansasii [30]): 125 µM (≈ 37.9 µg/mL)
MIC (Enterococcus sp. [31]): > 500 µM
MIC (Trichosporon asahii [32]): > 250 µM
MIC (Mycobacterium avium [33]): 125 µM (≈ 37.9 µg/mL)
MIC (Mycobacterium avium [34]): 125 µM (≈ 37.9 µg/mL)
MIC (Escherichia coli [35]): > 500 µM
MIC (Candida albicans [36]): > 250 µM
MIC [37]: > 250 µM
MIC [38]: 500 µM (≈ 152 µg/mL)
MIC (Escherichia coli [39]): > 500 µM
MIC (Pichia kudriavzevii [40]): > 250 µM
MIC (Nakaseomyces glabratus [41]): > 250 µM
MIC (Mycobacterium kansasii [42]): 125 µM (≈ 37.9 µg/mL)

O=C(Nc1ccc([N+](=O)[O-])c(C(F)(F)F)c1)c1ccc([N+](=O)[O-])cc1O
MIC (Aspergillus fumigatus [1]): 250 µM (≈ 92.8 µg/mL)
MIC (Lichtheimia corymbifera [2]): 125 µM (≈ 46.4 µg/mL)
MIC (Nakaseomyces glabratus [3]): > 500 µM
MIC [4]: 16 µM (≈ 5.94 µg/mL)
MIC (Mycobacterium kansasii [5]): 32 µM (≈ 11.9 µg/mL)
MIC (Aspergillus fumigatus [6]): 250 µM (≈ 92.8 µg/mL)
MIC (Candida tropicalis [7]): > 500 µM
MIC (Pichia kudriavzevii [8]): 250 µM (≈ 92.8 µg/mL)
MIC (Mycobacterium kansasii [9]): 32 µM (≈ 11.9 µg/mL)
MIC (Candida tropicalis [10]): > 500 µM
MIC (Staphylococcus aureus [11]): 7.81 µM (≈ 2.9 µg/mL)
MIC (Klebsiella pneumoniae [12]): > 500 µM
MIC (Staphylococcus aureus [13]): 3.9 µM (≈ 1.45 µg/mL)
MIC (Candida albicans [14]): > 500 µM
MIC (Klebsiella pneumoniae [15]): > 500 µM
MIC (Enterococcus sp. [16]): 250 µM (≈ 92.8 µg/mL)
MIC [17]: 7.81 µM (≈ 2.9 µg/mL)
MIC (Pseudomonas aeruginosa [18]): > 500 µM
MIC (Mycobacterium kansasii [19]): 16 µM (≈ 5.94 µg/mL)
MIC (Trichosporon asahii [20]): 500 µM (≈ 186 µg/mL)
MIC (Mycobacterium kansasii [21]): 16 µM (≈ 5.94 µg/mL)
MIC (Klebsiella pneumoniae [22]): > 500 µM
MIC (Staphylococcus aureus [23]): 3.9 µM (≈ 1.45 µg/mL)
MIC (Lichtheimia corymbifera [24]): 125 µM (≈ 46.4 µg/mL)
MIC (Staphylococcus aureus [25]): 7.81 µM (≈ 2.9 µg/mL)
MIC [26]: 16 µM (≈ 5.94 µg/mL)
MIC (Pseudomonas aeruginosa [27]): > 500 µM
MIC [28]: 500 µM (≈ 186 µg/mL)
MIC (Klebsiella pneumoniae [29]): > 500 µM
MIC (Mycobacterium kansasii [30]): 32 µM (≈ 11.9 µg/mL)
MIC (Enterococcus sp. [31]): 500 µM (≈ 186 µg/mL)
MIC (Trichosporon asahii [32]): 250 µM (≈ 92.8 µg/mL)
MIC (Mycobacterium avium [33]): 62.5 µM (≈ 23.2 µg/mL)
MIC (Mycobacterium avium [34]): 62.5 µM (≈ 23.2 µg/mL)
MIC (Escherichia coli [35]): > 500 µM
MIC (Candida albicans [36]): > 500 µM
MIC [37]: > 500 µM
MIC [38]: 7.81 µM (≈ 2.9 µg/mL)
MIC (Escherichia coli [39]): > 500 µM
MIC (Pichia kudriavzevii [40]): 250 µM (≈ 92.8 µg/mL)
MIC (Nakaseomyces glabratus [41]): > 500 µM
MIC (Mycobacterium kansasii [42]): 32 µM (≈ 11.9 µg/mL)
